Measurements as given in ChEMBL document CHEMBL1275591, “Cellular pharmacodynamics of the novel biaryloxazolidinone radezolid: studies with infected phagocytic and nonphagocytic cells, using Staphylococcus aureus, Staphylococcus epidermidis, Listeria monocytogenes, and Legionella pneumophila” (Antimicrob Agents Chemother, 2010).
Converted amounts (≈) assume the structure as drawn.

What was measured:
Staphylococcus aureus [1] = assay: Bacteriostatic activity against linezolid-susceptible Staphylococcus aureus SA238 after 24 hrs; assay type: functional
Procedure, shortened: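 Extracellular concentration-response in Mueller-Hinton broth over 24 h. Change in CFU was fitted to a sigmoidal function, and the apparent static concentration (Cs) was derived from the fit.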

Staphylococcus aureus [2] = assay: Antimicrobial activity against hospital acquired methicillin-resistant Staphylococcus aureus SA238 after 24 hrs; assay type: functional; details: SA238, 24 h
Staphylococcus aureus [3] = assay: Antimicrobial activity against linezolid-susceptible Staphylococcus aureus SA238 infected in Calu-3 cells assessed as log reduction in bacterial count after 24 hrs; assay type: functional
Procedure, shortened: (§1)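 S. aureus was internalized by adherent nonphagocytic cells: Calu-3, HUVEC, keratinocytes on collagen-coated wells, osteoblasts, or rat embryo fibroblasts. Inoculum was 5 × 10^7 to 1 × 10^8 bacteria/ml with 2 h phagocytosis (HUVEC: 2 × 10^6/ml, 1 h). Cells were then exposed to graded drug concentrations for 24 h. CFU change versus the original inoculum was fitted sigmoidally for Emax and Cs.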

Staphylococcus aureus [4] = assay: Bacteriostatic activity against linezolid-susceptible Staphylococcus aureus ATCC 25923 infected in THP1 cells after 24 hrs; assay type: functional, THP-1
Procedure, shortened: (§2)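 Human THP-1 myelomonocytic (macrophage-like) cells infected with S. aureus, then exposed 24 h to a range of antibiotic concentrations. CFU change was measured against the initial inoculum. A sigmoidal dose-response curve was fitted to give Emin, Emax and EC50, and the apparent static concentration (Cs) was taken from the fit.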

Staphylococcus aureus [5] = assay: Antimicrobial activity against methicillin-susceptible Staphylococcus aureus SA040 after 24 hrs; assay type: functional; details: SA040, 24 h
Listeria monocytogenes = assay: Antimicrobial activity against Listeria monocytogenes infected in THP1 cells after 24 hrs; assay type: functional, organism-based; details: THP-1, 24 h
Procedure, shortened: (§3)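 Bacteria were phagocytosed by human THP-1 macrophage-like cells, then exposed to a range of drug concentrations for a fixed time: 24 h for S. aureus, S. epidermidis and L. monocytogenes, 48 h for L. pneumophila. Change in CFU versus the initial inoculum was fitted with a sigmoidal curve to give Emin, Emax (relative maximal efficacy), EC50 and static concentration (Cs).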

Staphylococcus aureus [6] = assay: Antimicrobial activity against hospital acquired methicillin-resistant, vancomycin resistant Staphylococcus aureus VRS2 after 24 hrs; assay type: functional; details: VRS2, 24 h
Staphylococcus aureus [7] = assay: Bacteriostatic activity against linezolid-susceptible Staphylococcus aureus SA238 infected in THP1 cells after 24 hrs; assay type: functional, THP-1; procedure, shortened: as §2
Staphylococcus aureus [8] = assay: Antimicrobial activity against Staphylococcus aureus ATCC 25923 infected in THP-1 cells assessed as log reduction in bacterial count at 1 mg/L after 5 hrs; assay type: functional
Procedure, shortened: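 Time-course test with S. aureus ATCC 25923, either in Mueller-Hinton broth or after phagocytosis by THP-1 cells. Samples were taken over a 5 h incubation with drug at 1 mg/liter. Read-out was the change in CFU relative to the initial inoculum, reported as means.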

Staphylococcus aureus [9] = assay: Antimicrobial activity against linezolid-resistant Staphylococcus aureus SA238L infected in THP1 cells assessed as log reduction in bacterial count after 24 hrs; assay type: functional, THP-1; procedure, shortened: as §3
Legionella pneumophila = assay: Bacteriostatic activity against Legionella pneumophila ATCC 33153 infected in THP1 cells after 48hrs; assay type: functional, THP-1; procedure, shortened: as §3
Staphylococcus aureus [10] = assay: Antimicrobial activity against linezolid-susceptible Staphylococcus aureus ATCC 33591 infected in THP1 cells assessed as log reduction in bacterial count after 24 hrs; assay type: functional, THP-1; procedure, shortened: as §3
Staphylococcus aureus [11] = assay: Antimicrobial activity against linezolid-resistant Staphylococcus aureus SA238L infected in Calu-3 cells assessed as log reduction in bacterial count after 24 hrs; assay type: functional; procedure, shortened: as §1
[12] = system: Staphylococcus epidermidis; assay: Antimicrobial activity against Staphylococcus epidermidis SA362 after 24 hrs; assay type: functional; details: SA362, 24 h
Staphylococcus aureus [13] = assay: Bacteriostatic activity against Staphylococcus aureus infected in THP1 cells after 24 hrs; assay type: functional, THP-1; procedure, shortened: as §3
Staphylococcus aureus [14] = assay: Antimicrobial activity against linezolid-susceptible Staphylococcus aureus SA238 infected in human epidermal keratinocytes cells assessed as log reduction in bacterial count after 24 hrs; assay type: functional; procedure, shortened: as §1
Staphylococcus aureus [15] = assay: Bacteriostatic activity against linezolid-susceptible Staphylococcus aureus SA238 infected in human osteoblasts cells after 24 hrs; assay type: functional
Procedure, shortened: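 Adherent nonphagocytic cells were infected at 5 × 10^7 to 1 × 10^8 bacteria/ml with 2 h phagocytosis. Cells used: Calu-3 bronchial epithelium grown in uncoated flasks, neonatal foreskin keratinocytes on collagen-coated wells, primary human osteoblasts, and primary rat embryo fibroblasts. Antibiotic was then given over a concentration range for 24 h. Cs came from a sigmoidal fit of CFU change.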

Staphylococcus aureus [16] = assay: Antimicrobial activity against linezolid-susceptible Staphylococcus aureus NRS384 infected in THP1 cells assessed as log reduction in bacterial count after 24 hrs; assay type: functional, THP-1; procedure, shortened: as §3

## CC(=O)NC[C@H]1CN(c2ccc(-c3ccc(CNCc4cnn[nH]4)cc3)c(F)c2)C(=O)O1 [RADEZOLID]
Staphylococcus aureus [1]
  Activity: 0.52 mg/L
Staphylococcus aureus [2]
  MIC: 0.5 µg/mL (≈ 1.14 µM)
Staphylococcus aureus [3]
  log10cfu: 0.6
Staphylococcus aureus [4]
  Activity: 0.91 mg/L
Staphylococcus aureus [5]
  MIC: 1 µg/mL (≈ 2.28 µM)
Listeria monocytogenes
  EC50: 0.04 µg/mL (≈ 0.0912 µM)
Staphylococcus aureus [6]
  MIC: 2 µg/mL (≈ 4.56 µM)
Staphylococcus aureus [7]
  Activity: 0.56 mg/L
Staphylococcus aureus [8]
  log10cfu: 0.5
Staphylococcus aureus [9]
  log10cfu: -0.77
Legionella pneumophila
  Activity: 0.36 mg/L
Staphylococcus aureus [10]
  log10cfu: -0.56
Staphylococcus aureus [11]
  log10cfu: 0.6
[12]
  MIC: 0.25 µg/mL (≈ 0.57 µM)
Staphylococcus aureus [13]
  Activity: 0.91 mg/L
Staphylococcus aureus [14]
  log10cfu: 0.6
Staphylococcus aureus [15]
  Activity: 0.6 mg/L
Staphylococcus aureus [16]
  log10cfu: -0.61
